Measurements: ChEMBL document CHEMBL4011649 (J Med Chem, 2017)
Calls of active or inactive are those of the source. The calls are words filed in the database; no cut-off is given here.

Legend:
[1] = molecular target: T1, 5-hydroxytryptamine receptor 2C (Homo sapiens) (UniProt P28335); test: Agonist activity at human 5-HT2C-INI receptor isoform expressed in Flp-IN HEK293 cells assessed as induction of Gq-mediated calcium flux measured every second for 5 mins by Fluo-4 dye based FLIPR assay relative to serotonin; assay type: functional, cell-based
T1 sequence (whole entry): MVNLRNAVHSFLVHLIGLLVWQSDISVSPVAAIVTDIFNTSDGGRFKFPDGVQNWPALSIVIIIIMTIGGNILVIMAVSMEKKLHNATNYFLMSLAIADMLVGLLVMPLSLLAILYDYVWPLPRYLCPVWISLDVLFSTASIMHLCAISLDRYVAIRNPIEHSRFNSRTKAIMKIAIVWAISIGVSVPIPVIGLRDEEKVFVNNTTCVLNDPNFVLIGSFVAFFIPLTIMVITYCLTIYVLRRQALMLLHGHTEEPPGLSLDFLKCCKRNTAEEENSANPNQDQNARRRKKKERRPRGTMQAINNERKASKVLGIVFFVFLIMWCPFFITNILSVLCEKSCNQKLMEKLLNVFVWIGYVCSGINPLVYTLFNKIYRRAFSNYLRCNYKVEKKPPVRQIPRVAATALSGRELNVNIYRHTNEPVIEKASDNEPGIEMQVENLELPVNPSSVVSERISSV

[2] = molecular target: T2, 5-hydroxytryptamine receptor 2A (Homo sapiens, UniProt P28223); test: Agonist activity at human 5-HT2A receptor expressed in Flp-IN HEK293 cells assessed as induction of calcium flux measured every second for 5 mins by Fluo-4 dye based FLIPR assay; assay type: cell-based
T2 sequence (P28223 whole entry): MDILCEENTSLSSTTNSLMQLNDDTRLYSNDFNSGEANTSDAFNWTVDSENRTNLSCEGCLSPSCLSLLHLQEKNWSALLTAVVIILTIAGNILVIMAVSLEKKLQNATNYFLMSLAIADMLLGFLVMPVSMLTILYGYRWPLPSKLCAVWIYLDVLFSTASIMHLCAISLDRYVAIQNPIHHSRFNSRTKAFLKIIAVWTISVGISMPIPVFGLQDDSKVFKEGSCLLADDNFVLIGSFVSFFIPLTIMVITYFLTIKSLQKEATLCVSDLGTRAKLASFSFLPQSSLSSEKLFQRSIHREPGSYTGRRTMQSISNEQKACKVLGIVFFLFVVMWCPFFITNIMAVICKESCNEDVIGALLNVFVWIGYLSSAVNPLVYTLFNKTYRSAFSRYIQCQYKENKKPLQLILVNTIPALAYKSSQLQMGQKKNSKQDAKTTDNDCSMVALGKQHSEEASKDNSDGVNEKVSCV

5-HT2A receptor = 5-HT2A receptor (Homo sapiens, UniProt P28223); test: Agonist activity at human 5-HT2A receptor expressed in Flp-IN HEK293 cells assessed as induction of calcium flux measured every second for 5 mins by Fluo-4 dye based FLIPR assay relative to serotonin; assay type: cell-based; conditions: Flp-IN HEK293 cells expressing human 5-HT2A receptor
5-HT2A receptor, sequence (P28223 whole entry, canonical isoform): as the sequence (P28223 whole entry) above

[3] = molecular target: T3, 5-hydroxytryptamine receptor 2C (Homo sapiens, UniProt P28335); test: Agonist activity at human 5-HT2C-INI receptor isoform expressed in Flp-IN HEK293 cells assessed as induction of Gq-mediated calcium flux measured every second for 5 mins by Fluo-4 dye based FLIPR assay; assay type: functional, cell-based
T3 sequence (P28335 whole entry): T1 sequence (whole entry)

[4] = molecular target: T4, 5-hydroxytryptamine receptor 2B (Homo sapiens, UniProt P41595); test: Agonist activity at human 5-HT2B receptor expressed in Flp-IN HEK293 cells assessed as induction of calcium flux up to 10 uM measured every second for 5 mins by Fluo-4 dye based FLIPR assay; assay type: cell-based; conditions: hek293, 5 min
T4 sequence (P41595 whole entry): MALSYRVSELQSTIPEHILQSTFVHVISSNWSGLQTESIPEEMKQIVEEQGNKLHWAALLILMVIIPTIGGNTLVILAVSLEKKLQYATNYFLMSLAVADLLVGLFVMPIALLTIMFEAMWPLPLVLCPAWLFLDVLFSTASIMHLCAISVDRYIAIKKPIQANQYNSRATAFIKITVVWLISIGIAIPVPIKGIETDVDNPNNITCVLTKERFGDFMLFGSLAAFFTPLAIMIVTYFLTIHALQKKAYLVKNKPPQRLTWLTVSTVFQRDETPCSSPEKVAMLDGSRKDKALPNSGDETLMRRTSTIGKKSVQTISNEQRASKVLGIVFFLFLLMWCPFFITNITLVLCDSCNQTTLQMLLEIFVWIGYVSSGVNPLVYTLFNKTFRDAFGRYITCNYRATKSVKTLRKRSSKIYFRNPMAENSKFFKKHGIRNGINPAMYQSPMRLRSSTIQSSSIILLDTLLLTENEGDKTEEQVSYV

5-HT2B receptor = 5-HT2B receptor (Homo sapiens, UniProt P41595); test: Agonist activity at human 5-HT2B receptor expressed in Flp-IN HEK293 cells assessed as induction of calcium flux measured every second for 5 mins by Fluo-4 dye based FLIPR assay relative to serotonin; assay type: cell-based; conditions: Flp-IN HEK293 cells expressing human 5-HT2B receptor
5-HT2B receptor, sequence (P41595 whole entry): as above

[5] = molecular target: T4, 5-hydroxytryptamine receptor 2B; test: Agonist activity at human 5-HT2B receptor expressed in Flp-IN HEK293 cells assessed as induction of calcium flux measured every second for 5 mins by Fluo-4 dye based FLIPR assay; assay type: cell-based
[6] = molecular target: T1, 5-hydroxytryptamine receptor 2C (Homo sapiens); test: Agonist activity at tTA containing TEV cleavage site-fused 5-HT2C-INI receptor isoform (unknown origin) expressed in TEV-fused beta-arrestin2 expressing HEK cells assessed as induction of beta-arrestin2 recruitment after 20 hrs by Tango assay relative to serotonin; assay type: cell-based
In short: (§1)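 HTLA cells (HEK cells with TEV-fused β-arrestin-2 and tTA-driven luciferase) transfected with tTA-fused 5-HT2C-INI receptor carrying a TEV site. Luminescence read after 20 min lysis at room temperature. Normalized to % 5-HT and fitted sigmoidally. NA means no activity up to 10 μM. Mean of n = 3.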

[7] = molecular target: T1, 5-hydroxytryptamine receptor 2C (Homo sapiens); test: Agonist activity at human 5-HT2C-INI receptor isoform expressed in Flp-IN HEK293 cells assessed as induction of Gq-mediated calcium flux up to 10 uM measured every second for 5 mins by Fluo-4 dye based FLIPR assay; assay type: functional, cell-based
[8] = molecular target: T2, 5-hydroxytryptamine receptor 2A; test: Agonist activity at human 5-HT2A receptor expressed in Flp-IN HEK293 cells assessed as induction of calcium flux up to 10 uM measured every second for 5 mins by Fluo-4 dye based FLIPR assay; assay type: cell-based; conditions: hek293, 5 min
[9] = molecular target: T1, 5-hydroxytryptamine receptor 2C (Homo sapiens); test: Ratio of Emax to EC50 for human 5-HT2C-INI receptor isoform expressed in Flp-IN HEK293 cells; assay type: cell-based
[10] = molecular target: T1, 5-hydroxytryptamine receptor 2C (Homo sapiens); test: Agonist activity at tTA containing TEV cleavage site-fused 5-HT2C-INI receptor isoform (unknown origin) expressed in TEV-fused beta-arrestin2 expressing HEK cells assessed as induction of beta-arrestin2 recruitment up to 10 uM after 20 hrs by Tango assay; assay type: cell-based; in short: as §1
[11] = molecular target: T1, 5-hydroxytryptamine receptor 2C (Homo sapiens); test: Ratio of Emax to EC50 for tTA containing TEV cleavage site-fused 5-HT2C-INI receptor isoform (unknown origin) expressed in TEV-fused beta-arrestin2 expressing HEK cells assessed as induction of beta-arrestin2 recruitment activity; assay type: cell-based
[12] = molecular target: T3, 5-hydroxytryptamine receptor 2C; test: Agonist activity at tTA containing TEV cleavage site-fused 5-HT2C-INI receptor isoform (unknown origin) expressed in TEV-fused beta-arrestin2 expressing HEK cells assessed as induction of beta-arrestin2 recruitment after 20 hrs by Tango assay; assay type: cell-based
Homo sapiens = species on record: Homo sapiens; test: Selectivity ratio of EC50 for human 5HT2B receptor to EC50 for human 5HT2C-INI receptor

Row | SMILES | Emax [1] | EC50 [2] | Emax at 5 min (5-HT2A receptor) | EC50 ([3]; read-out: EC50) | Activity [4] | Emax at 5 min (5-HT2B receptor) | other results
1 | COc1ccc(F)cc1C1CC1CNCc1sccc1OC.Cl (racemic) | 66% | 0.148 µM | 102% | 0.121 µM | Not Active |  | 
2 | COc1ccc(F)cc1C1CC1CNCc1ccccc1C(N)=O (racemic) | 31% | 1.31 µM | 67% | 0.409 µM |  | 82% | EC50 [5]: 0.335 µM
3 | COc1ccccc1CNC[C@H]1C[C@@H]1c1cc(F)ccc1OCCF | 93% |  | 78% |  |  | 22% | Emax [6]: 54%
4 | CNC[C@H]1C[C@@H]1c1cc(F)ccc1OCCF.Cl |  |  |  |  | Not Active |  | Activity [7]: inactive; Activity [8]: Not Active
5 | COc1cscc1CNCC1CC1c1cc(F)ccc1OC.Cl (racemic) | 65% | 0.145 µM | 89% | 0.228 µM | Not Active |  | 
6 | CNC[C@H]1C[C@@H]1c1cc(F)ccc1OC | 71% | 0.271 µM | 79% | 0.023 µM |  | 54% | log(ratio) [9]: 7.49; Activity [10]: inactive; EC50 [5]: 0.089 µM
7 | C=CCOc1ccc(F)cc1[C@H]1C[C@@H]1CNCc1ccccc1OC | 97% | 0.028 µM | 80% | 0.0092 µM |  | 28% | log(ratio) [9]: 8.02; EC50 ([3]; read-out: pEC50 (converted)): 0.00891 µM; Emax [6]: 56%; log(ratio) [11]: 7.39; EC50 [12]: 0.0227 µM; EC50 [5]: 0.113 µM
8 | COc1ccc(F)cc1C1CC1CNC1(c2ccccc2OC)CC1.Cl (racemic) | 77% | 0.655 µM | 102% | 0.874 µM | Not Active |  | 
9 | COc1cccc(CNC[C@H]2C[C@@H]2c2cc(F)ccc2OC)c1.Cl | 83% | 3.7 µM | 70% | 0.231 µM | Not Active |  | 
10 | COc1ccc(F)cc1[C@@H]1C[C@H]1CNCc1ccccc1F.Cl | 90% | 1.88 µM | 78% | 1.64 µM | Not Active |  | 
11 | COc1ccccc1CCNCC1CC1c1cc(F)ccc1OC (racemic) |  | 0.307 µM | 59% |  |  |  | 
12 | C=CCOc1ccc(F)cc1[C@H]1C[C@@H]1CNC.Cl | 15% | 0.284 µM | 19% | 0.013 µM | Not Active |  | 
13 | COc1ccc(F)cc1[C@@H]1C[C@H]1CNCc1cccs1.Cl | 81% | 0.674 µM | 59% | 0.308 µM | Not Active |  | 
14 | COc1cccc(CNC[C@@H]2C[C@H]2c2cc(F)ccc2OC)c1.Cl | 85% | 6.84 µM | 97% | 2.6 µM | Not Active |  | 
15 | COc1ccc(F)cc1C1CC1CNCc1ccccc1O.Cl (racemic) | 63% | 0.077 µM | 76% | 0.304 µM | Not Active |  | 
16 | COc1ccc(F)cc1C1CC1CNCc1cccc2ccsc12 (racemic) | 94% | 2.22 µM | 70% | 0.777 µM |  | 79% | EC50 [5]: 0.807 µM
17 | COc1ccccc1CN(C)CC1CC1c1cc(F)ccc1OC.Cl (racemic) | 49% | 2.54 µM | 24% | 0.67 µM | Not Active |  | 

Row | SMILES | Emax [1] | EC50 [2] | Emax at 5 min (5-HT2A receptor) | EC50 ([3]; read-out: EC50) | Activity [4] | Emax at 5 min (5-HT2B receptor) | other results
18 | COc1ccc(F)cc1C1CC1CNCC1CC1.Cl (racemic) |  | 4.26 µM | 43% |  | Not Active |  | Activity [7]: inactive
19 | COc1ccc(F)cc1C1CC1CNCC1CCCCC1.Cl (racemic) | 15% |  |  | 0.095 µM | Not Active |  | Activity [8]: Not Active
20 | COc1ccc(F)cc1C1CC1CNCc1ccsc1OC.Cl (racemic) | 65% | 0.463 µM | 100% | 0.556 µM | Not Active |  | 
21 | COc1ccc(F)cc1C1CC1CNCc1ccccc1OCCF (racemic) | 16% | 0.398 µM | 80% | 0.028 µM |  | 11% | Ratio EC50 (Homo sapiens): 2; EC50 [5]: 0.056 µM
22 | COc1ccc(F)cc1C1CC1CNCc1cccnc1OC (racemic) | 65% | 1.29 µM | 66% | 0.433 µM |  | 32% | EC50 [5]: 0.274 µM
23 | COc1ccc(F)cc1C1CC1CNCc1ccccc1C#N (racemic) | 30% | 0.721 µM | 63% | 0.245 µM |  | 82% | EC50 [5]: 0.238 µM
24 | COc1ccc(F)cc1[C@H]1C[C@@H]1CNCc1ccccc1Cl.Cl | 94% | 3.53 µM | 64% | 0.529 µM | Not Active |  | 
25 | COc1ccc(F)cc1[C@@H]1C[C@H]1CNCc1ccccc1Cl.Cl | 72% | 2.99 µM |  | 1.86 µM | Not Active |  | 
26 | COc1ccc(F)cc1C1CC1CNC1CC1 (racemic) | 70% | 1.09 µM | 69% | 0.399 µM |  | 14% | EC50 [5]: 0.641 µM
27 | COc1ccc(F)cc1C1CC1CNCc1cccc2cccnc12 (racemic) | 84% | 0.46 µM | 69% | 0.53 µM |  | 73% | EC50 [5]: 0.087 µM
28 | COc1ccc(CNC[C@H]2C[C@@H]2c2cc(F)ccc2OC)cc1.Cl | 71% |  |  | 1.2 µM | Not Active |  | Activity [8]: Not Active
29 | COc1ccc(F)cc1C1CC1CNCc1cccc2cc[nH]c12.Cl (racemic) |  |  |  |  | Not Active |  | Activity [7]: inactive; Activity [8]: Not Active
30 | COc1ccccc1C(C)NCC1CC1c1cc(F)ccc1OC.Cl (racemic) | 81% | 0.238 µM | 106% | 2.55 µM | Not Active |  | 
31 | COc1ccccc1CNC[C@@H]1C[C@H]1c1cc(F)ccc1OC | 104% |  | 94% |  |  | 72% | EC50 [5]: 0.57 µM
32 | COc1ccc(F)cc1[C@H]1C[C@@H]1CNCc1cccs1.Cl | 60% | 0.438 µM | 34% | 0.12 µM | Not Active |  | log(ratio) [9]: 6.7; Activity [10]: inactive
33 | COc1ccc(CNC[C@@H]2C[C@H]2c2cc(F)ccc2OC)cc1.Cl |  |  |  |  | Not Active |  | Activity [7]: inactive; Activity [8]: Not Active
34 | COc1ccc(F)cc1[C@H]1C[C@@H]1CNCc1ccccc1F.Cl | 78% | 1.88 µM | 63% | 0.502 µM | Not Active |  | 
